The values below come from ChEMBL document CHEMBL1123413, “Synthesis and biological evaluation of 1-(1,2-benzisothiazol-3-yl)- and (1,2-benzisoxazol-3-yl)piperazine derivatives as potential antipsychotic agents” (J Med Chem, 1986).

The species named for data set [1] is Rattus norvegicus. The experiment in a line: Compound was tested for the inhibition of apomorphine-induced stereotype. The data set is classed as functional. The method in brief: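 In rats, oral test compound was scored for block of apomorphine-induced stereotypy as an in vivo dopamine-system measure. ED50 (mg/kg, po) and fiducial limits by Berkson's method.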

For data set [2], the target named is Gamma-aminobutyric acid receptor subunit gamma-1 (Rattus norvegicus, UniProt P23574). The experiment in a line: Inhibition of [3H]muscimol binding to Gamma-aminobutyric acid (GABA-A) receptor.
Data set [3] is filed under the species Mus musculus. Briefly: Oral effective dose against physostigmine-induced lethality in mouse. The class given is functional. The gist of the method: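 Groups of 10 nonfasted male mice dosed orally with test compound (initial 100 mg/kg) or vehicle (distilled H2O or 0.5% methocel). At 30 min, physostigmine given ip at 1.25 mg/kg, and lethality followed for up to 1 h. Active compounds retested at lower doses, 10 mice/dose, for dose response. ED50 by Berkson's method.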

For data set [4], the species on record is Rattus norvegicus. The experiment in a line: Oral effective dose against ethanol potentiation in rat. The class given is functional. The method in brief: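 Nonfasted male rats received test drug or vehicle (distilled H2O or 0.5% methocel). EtOH (10 mL of 20% solution/kg, ip) followed at 15, 30, 60 or 120 min post-drug; the vehicle group got it at 15 min. Rats were watched about 10–15 min for loss of righting reflex lasting 1 min. Dose response at peak time used 10/dose; ED50 by Berkson.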

The species named for data set [5] is Rattus norvegicus. Briefly: Oral effective dose against spontaneous motor activity in rat. The class given is functional.
For data set [6], the species on record is Mus musculus. Briefly: Oral effective dose against norepinephrine-induced lethality in mouse. The data set is classed as functional. The gist of the method:
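Groups of 10 nonfasted male mice dosed orally with test compound (initial 100 mg/kg) or vehicle (distilled H2O or 0.5% methocel). Active compounds retested at lower doses, 10 mice/dose, for dose response. ED50 by Berkson's method.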

The species named for data set [7] is Rattus norvegicus. Briefly: Oral effective dose against hexobarbatial potentiation in rat. The class given is functional. The gist of the method:
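Hexobarbital sodium (40 mg/kg, ip) was given to nonfasted male rats 15, 30, 60 or 120 min after test drug, or 15 min after vehicle (distilled H2O or 0.5% methocel). Loss of righting reflex of 1-min duration was scored over about 10–15 min. Dose response at peak-effect time used 10 rats/dose; ED50 and fiducial limits by Berkson.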

The species named for data set [8] is Mus musculus. The experiment in a line: Oral effective dose against spontaneous motor activity in mouse. The data set is classed as functional.
Data set [9] in a line: Lethal dose after peroral administration in mouse. The class given is toxicity, organism-based. The conditions noted are these: in vivo, po.

SMILES strings stand for the structures.

One may read the ED50 as the midpoint of the dose-response relation. Usually IC50 stands for the midpoint of a concentration-inhibition curve. High values mean lower potency, low ones higher potency. By LD50 is commonly meant the dose expected to kill half of the subjects tested. A low value points to greater toxicity.

Sequence of Gamma-aminobutyric acid receptor subunit gamma-1 (P23574 whole entry): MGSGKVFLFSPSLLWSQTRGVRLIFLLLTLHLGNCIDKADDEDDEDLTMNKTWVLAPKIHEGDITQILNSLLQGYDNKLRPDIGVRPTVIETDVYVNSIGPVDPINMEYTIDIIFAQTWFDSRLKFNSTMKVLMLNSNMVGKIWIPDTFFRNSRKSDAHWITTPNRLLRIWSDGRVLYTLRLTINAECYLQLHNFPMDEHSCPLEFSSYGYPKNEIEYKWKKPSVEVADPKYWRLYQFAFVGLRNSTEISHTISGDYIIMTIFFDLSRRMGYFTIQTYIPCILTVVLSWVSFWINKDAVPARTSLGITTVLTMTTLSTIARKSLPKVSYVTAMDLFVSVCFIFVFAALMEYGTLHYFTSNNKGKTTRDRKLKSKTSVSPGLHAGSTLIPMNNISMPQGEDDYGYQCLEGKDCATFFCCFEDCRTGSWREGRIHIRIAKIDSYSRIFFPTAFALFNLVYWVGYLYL

Turning to `CSc1ccc2c(c1)N(CCC1CCCCN1C)c1ccccc1S2` (centres undefined) [THIORIDAZINE], the ED50 came to 280 mg/kg in the data set filed under Rattus norvegicus [1]; 45 mg/kg in the data set listed under Mus musculus [3]; 56 mg/kg in the data set listed under Rattus norvegicus [4]; 33 mg/kg in the data set filed under Rattus norvegicus [5]; 2.2 mg/kg in the data set listed under Mus musculus [6]; 27.3 mg/kg in the data set listed under Rattus norvegicus [7]. The ED50 in the data set listed under Mus musculus [8] turned out to be 12.8 mg/kg. The compound further had an IC50 in data set [2] above 1000 nM. For the same compound, the LD50 in [9] came to 250 mg/kg.
